Test results from ChEMBL document CHEMBL4002570, “Synthesis and cytostatic properties of polyfunctionalized furanoallocolchicinoids” (Eur J Med Chem, 2017).
Calls of active or inactive are those of the source.

Key:
[1] = system: BXPC-3; test: Cytotoxicity against 2D culture of human BxPC3 cells measured after 72 hrs by MTT assay; assay type: functional, cell-based; details: BXPC-3, 72 h
How it was run: (§1)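 Cells (tumor lines and HaCaT in DMEM with 10% FCS; bone-marrow MSC at passages 2-6) seeded at 3x10⁵ cells/mL 24 h before and allowed to adhere. Compounds dissolved in DMSO (20 mM stock), diluted 20 µM to 0.1 nM, exposed 72 h. MTT added for the last 6 h, formazan dissolved in DMSO, OD read at 540 nm. IC50 taken from titration curves.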

[2] = system: PANC-1; test: Cytotoxicity against 2D culture of human PANC1 cells measured after 72 hrs by MTT assay; assay type: functional, cell-based; details: PANC-1, 72 h; how it was run: as §1
[3] = system: COLO357; test: Cytotoxicity against 2D culture of human Colo-357 cells measured after 72 hrs by MTT assay; assay type: functional, cell-based; details: COLO357, 72 h; how it was run: as §1
[4] = system: MIA PaCa-2; test: Cytotoxicity against 2D culture of human MIAPaCa2 cells measured after 72 hrs by MTT assay; assay type: functional, cell-based; details: MIA PaCa-2, 72 h; how it was run: as §1
[5] = system: A549; test: Cytotoxicity against 2D culture of human A549 cells measured after 72 hrs by MTT assay; assay type: functional, cell-based; details: A549, 72 h; how it was run: as §1
[6] = Cytotoxicity against 2D culture of human MSC measured after 72 hrs by MTT assay; assay type: cell-based; how it was run: as §1
[7] = system: EA.hy 926; test: Cytotoxicity against 2D culture of human EAhy926 cells measured after 72 hrs by MTT assay; assay type: cell-based; details: EA.hy 926, 72 h; how it was run: as §1
[8] = system: HaCaT; test: Cytotoxicity against 2D culture of human HaCaT cells measured after 72 hrs by MTT assay; assay type: cell-based; how it was run: as §1
[9] = system: EA.hy 926; test: Cytotoxicity against 3D culture of human EAhy926 cells up to 10000 nM measured after 72 hrs by MTT assay; assay type: cell-based; details: ea.hy 926, 72 h
How it was run: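 Spheroids formed on polyHEMA-coated plates before drug addition, then handled like 2D MTT: dilutions from 20 µM to 0.1 nM, 72 h exposure, MTT for the final 6 h, DMSO solubilization, OD at 540 nm. Inhibition index = 1 − OD(exp)/OD(control); IC50 read at the 50% cutoff.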

[10] = system: COLO357; test: Induction of apoptosis in 2D culture of human Colo-357 cells assessed as accumulation at G2/M phase at 1 uM measured after 72 hrs by propidium iodide staining based flow cytometry; assay type: functional, cell-based
How it was run: (§2)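 Cultures (2D or polyHEMA spheroids) exposed to 1 µM for 72 h. Cells trypsinized, washed in ice-cold PBS, fixed in 70% ethanol for 2 h at −20 °C, stained with propidium iodide 50 µg/ml plus […] 10 µg/ml. Flow cytometry with 2000 events. Phase distribution gated on dot plots; apoptotic cells excluded in 3D histograms.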

[11] = system: MIA PaCa-2; test: Induction of apoptosis in 2D culture of human MIAPaCa2 cells assessed as accumulation at G2/M phase at 1 uM measured after 72 hrs by propidium iodide staining based flow cytometry; assay type: functional, cell-based
[12] = system: COLO357; test: Induction of apoptosis in 3D culture of human Colo-357 cells assessed as accumulation at G2/M phase at 1 uM measured after 72 hrs by propidium iodide staining based flow cytometry; assay type: functional, cell-based; how it was run: as §2
[13] = system: MIA PaCa-2; test: Induction of apoptosis in 3D culture of human MIAPaCa2 cells assessed as accumulation at G2/M phase at 1 uM measured after 72 hrs by propidium iodide staining based flow cytometry; assay type: functional, cell-based; how it was run: as §2
[14] = system: COLO357; test: Disruption of mitotic spindle in human Colo-357 cells at 1 uM measured after 72 hrs by Hoechst 33342 staining based confocal microscopic analysis; assay type: functional, cell-based
[15] = system: COLO357; test: Induction of beta-tubulin expression in human Colo-357 cells at 1 uM measured after 24 hrs by Hoechst 33342 staining based confocal microscopic analysis; assay type: functional, cell-based
How it was run: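 Colo-357 in 2D exposed to 1 µM for 24 h, fixed, then stained with anti-β-tubulin antibody (red) and Hoechst 33342. Confocal imaging; mean fluorescence intensity from red pixel counts over several fields; significance taken at p<0.05.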

[16] = system: COLO357; test: Induction of total tubulin expression in 3D culture of human Colo-357 cells measured after 48 hrs by propidium iodide staining based flow cytometry; assay type: functional, cell-based
How it was run: (§3)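 Spheroids on polyHEMA exposed to 1 µM for 48 h, trypsinized, permeabilized, stained with anti-tubulin antibody and phalloidin-AlexaFluor488 for F-actin, and analyzed by flow cytometry.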

[17] = system: COLO357; test: Induction of beta-tubulin expression in human Colo-357 cells assessed as mean fluorescence intensity at 1 uM measured after 24 hrs by Hoechst 33342 staining based confocal microscopic analysis (reference value: 52 +/- 12); assay type: functional
[18] = system: COLO357; test: Induction of F-actin expression in 3D culture of human Colo-357 cells at 1 uM measured after 48 hrs by propidium staining based flow cytometry; assay type: functional, cell-based; how it was run: as §3
[19] = system: MIA PaCa-2; test: Induction of F-actin expression in 3d culture of human MIAPaCa2 cells at 1 uM measured after 48 hrs by propidium staining based flow cytometry; assay type: functional, cell-based; how it was run: as §3
[20] = system: COLO357; test: Induction of mitochondrial membrane hyperpolarization in 3D culture of human Colo-357 cells at 1 uM measured after 48 hrs by DiOC6 dye based flow cytometry; assay type: functional, cell-based
How it was run: (§4)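 Spheroids on polyHEMA exposed to 1 µM for 48 h, trypsinized. Live cells stained for 1 h with DiOC₆ (mitochondrial potential), LysoTrackerRed (lysosomal potential) or propidium iodide (membrane permeability), then analyzed by flow cytometry.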

[21] = system: MIA PaCa-2; test: Induction of mitochondrial membrane hyperpolarization in 3D culture of human MIAPaCa2 cells at 1 uM measured after 48 hrs by DiOC6 dye based flow cytometry; assay type: functional, cell-based; how it was run: as §4
[22] = system: COLO357; test: Induction of lysosomal membrane hyperpolarization in 3D culture of human Colo-357 cells at 1 uM measured after 48 hrs by LysoTrackRed dye based flow cytometry; assay type: functional, cell-based; how it was run: as §4
[23] = system: MIA PaCa-2; test: Induction of lysosomal membrane hyperpolarization in 3D culture of human MIAPaCa2 cells at 1 uM measured after 48 hrs by LysoTrackRed dye based flow cytometry; assay type: functional, cell-based; how it was run: as §4
[24] = system: COLO357; test: Induction of cell membrane permeability in 3D culture of human Colo-357 cells at 1 uM measured after 48 hrs by propidium iodide staining based flow cytometry; assay type: functional; how it was run: as §4
[25] = system: MIA PaCa-2; test: Induction of cell membrane permeability in 3D culture of human MIAPaCa2 cells at 1 uM measured after 48 hrs by propidium iodide staining based flow cytometry; assay type: functional; how it was run: as §4
[26] = system: PANC-1; test: Disruption of preformed spheroids in human PANC1 cells at 1 uM measured after 48 hrs by propidium staining based flow cytometry; assay type: functional, cell-based
[27] = system: MIA PaCa-2; test: Disruption of preformed spheroids in human MIAPaCa2 cells at 1 uM measured after 48 hrs by propidium staining based flow cytometry; assay type: functional, cell-based
[28] = system: COLO357; test: Disruption of preformed spheroids in human Colo-357 cells at 1 uM measured after 48 hrs by propidium staining based flow cytometry; assay type: functional, cell-based

COc1cc2c(c(OC)c1OC)-c1cc3cc(CCO)oc3cc1C(O)CC2 (centres undefined)
IC50 [1]: 400 nM
IC50 [2]: 400 nM
IC50 [3]: > 400 nM
IC50 [4]: > 400 nM
IC50 [5]: 400 nM

COc1cc2c(c(OC)c1OC)-c1cc3cc(CCO)oc3cc1C(=O)CC2
IC50 [1]: 400 nM
IC50 [2]: 400 nM
IC50 [3]: > 400 nM
IC50 [4]: > 400 nM
IC50 [5]: 400 nM

COc1cc2c(c(OC)c1OC)-c1ccc(OC)c(=O)cc1[C@@H](NC(C)=O)CC2 [COLCHICINE]
IC50 [1]: 80 nM
IC50 [2]: 80 nM
IC50 [3]: 160 nM
IC50 [4]: 160 nM
IC50 [5]: 400 nM
IC50 [6]: > 800 nM
IC50 [7]: > 800 nM
IC50 [8]: 80 nM
Activity [9]: Non-Toxic
Activity [10]: Active
Activity [11]: Active
Activity [12]: Active
Activity [13]: Active
Activity [14]: Active
Activity [15]: Active
Activity [16]: Active
Flu intensity [17]: 74
Activity [18]: inactive
Activity [19]: Active
Activity [20]: Active
Activity [21]: Active
Activity [22]: Active
Activity [23]: Active
Activity [24]: Active
Activity [25]: Active
Activity [26]: Active
Activity [27]: Active
Activity [28]: Active

COc1cc2c(c(OC)c1OC)-c1cc3cc(CO)oc3cc1C(O)CC2 (centres undefined)
IC50 [1]: 16 nM
IC50 [2]: 16 nM
IC50 [3]: 16 nM
IC50 [4]: 16 nM
IC50 [5]: 16 nM
IC50 [6]: > 800 nM
IC50 [7]: > 800 nM
IC50 [8]: 16 nM
Activity [9]: Non-Toxic
Activity [10]: Active
Activity [11]: Active
Activity [12]: Active
Activity [13]: Active
Activity [14]: Active
Activity [15]: Active
Activity [16]: Active
Flu intensity [17]: 110
Activity [18]: Active
Activity [19]: Active
Activity [20]: Active
Activity [21]: Active
Activity [22]: Active
Activity [23]: Active
Activity [24]: Active
Activity [25]: Active
Activity [26]: Active
Activity [27]: Active
Activity [28]: Active

COc1cc2c(c(OC)c1OC)-c1cc3cc(C(C)O)oc3cc1C(=O)CC2 (centres undefined)
IC50 [1]: 80 nM
IC50 [2]: 70 nM
IC50 [3]: 100 nM
IC50 [4]: > 100 nM
IC50 [5]: 40 nM

COc1cc2c(c(OC)c1OC)-c1cc3cc(C(C)O)oc3cc1C(O)CC2 (centres undefined)
IC50 [1]: 30 nM
IC50 [2]: 30 nM
IC50 [3]: 64 nM
IC50 [4]: 64 nM
IC50 [5]: 80 nM

COc1cc2c(c(OC)c1OC)-c1cc3cc(COC(C)=O)oc3cc1C(=O)CC2
IC50 [1]: 16 nM
IC50 [2]: 16 nM
IC50 [3]: 16 nM
IC50 [4]: 16 nM
IC50 [5]: 80 nM

COc1cc2c(c(OC)c1OC)-c1cc3cc(CO)oc3cc1C(=O)CC2
IC50 [1]: 16 nM
IC50 [2]: 16 nM
IC50 [3]: 16 nM
IC50 [4]: 64 nM
IC50 [5]: 16 nM
IC50 [6]: > 800 nM
IC50 [7]: > 800 nM
IC50 [8]: 16 nM
Activity [9]: Non-Toxic
Activity [10]: Active
Activity [11]: Active
Activity [12]: Active
Activity [13]: Active
Activity [14]: Active
Activity [15]: Active
Activity [16]: Active
Flu intensity [17]: 73
Activity [18]: inactive
Activity [19]: Active
Activity [20]: Active
Activity [21]: Active
Activity [22]: Active
Activity [23]: Active
Activity [24]: Active
Activity [25]: Active
Activity [26]: Active
Activity [27]: Active
Activity [28]: Active
